According to article PMC4335074 (Clinical cancer research : an official journal of the …, 2014):
Where two headings read alike, the source gives them in different places.

Columns and labels:
P-glycoprotein = settings: no reference given; cited from earlier work
pT70 4E-BP1 = assay: Immunoblotting of downstream signalling biomarkers in HCT116 cells; format: cell-based, Human; settings: HCT116, 24 hours, immunoblot
In short: (§1)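 HCT116 colon cancer cells (KRAS G13D; from ATCC, STR-authenticated) were exposed for 24 h to the AKT-inhibitor test compound, the MEK-inhibitor test compound, or both together, each at set concentrations, before immunoblot analysis of phospho-markers.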

[1] = system: pS235/236 S6 ribosomal protein (S6RP); assay: as above; format: cell-based, Human; settings: HCT116, 24 hours, immunoblot
In short: as §1

AKT 3 = settings: cited from earlier work
[2] = preclinical models; no reference given; cited from earlier work
CYP3A4 = settings: no reference given; cited from earlier work
[3] = Phase I combination study: pharmacokinetics; format: in vivo, human; settings: for Cmax: selumetinib 100 mg QD, combination MTD cohort
tumour pS473 AKT = settings: MK-2206 monotherapy 60 mg QOD; cited from earlier work
pS473 AKT [4] = settings: at 57 nmol/L MK-2206, preclinical models; no reference given; cited from earlier work
pS473 AKT [5] = assay: Immunoblotting of downstream signalling biomarkers in HCT116 cells; format: cell-based, Human; settings: HCT116, 24 hours, immunoblot
In short: as §1

[6] = cited from earlier work
AKT 1 = settings: cited from earlier work
pT202/Y204 ERK = assay: Immunoblotting of downstream signalling biomarkers in HCT116 cells; format: cell-based, Human; settings: HCT116, 24 hours, immunoblot
In short: as §1

CYP2C19 = settings: no reference given; cited from earlier work
CYP1A2 = settings: no reference given; cited from earlier work
AKT 2 = settings: cited from earlier work
KRAS-mutant NSCLC = settings: phase II, KRAS-mutant NSCLC patients; cited from earlier work
MEK = settings: non-ATP competitive; cited from earlier work
pERK = settings: at 6 hours, peripheral blood mononuclear cells and paired tumour biopsies; cited from earlier work
[7] = selumetinib monotherapy, cited from earlier work

NC1(c2ccc(-c3nc4ccn5c(=O)[nH]nc5c4cc3-c3ccccc3)cc2)CCC1 [MK-2206]
P-glycoprotein inhibition (P-glycoprotein): only a weak inhibitor
P-glycoprotein substrate status (P-glycoprotein): substrates
Inhibition of pT70 4E-BP1 (pT70 4E-BP1): incompletely inhibited
Inhibition of pS235/236 S6RP [1]: no effect
IC50 (AKT 3): 65 nM
Inhibition of CYP3A4 (CYP3A4): neither of these drugs is a potent inhibitor
half-life ([3]; human, in vivo, oral): 61.7 ± 15.2 h
Patients achieving target steady-state trough concentration of >57 nmol/L ([3]; in 48 hours at the 135 mg QW MTD level): 100%
Median suppression of post-dose tumour pS473 AKT (tumour pS473 AKT): 81%
Inhibition of pS473 AKT (pS473 AKT [4]): > 70%
Inhibition of pS473 AKT (pS473 AKT [5]): completely abrogated
Terminal half-life (t1/2) ([6]; MK-2206 monotherapy 60 mg QOD): 71.3 h
Maximum-tolerated dose (MTD) ([6]; MK-2206 monotherapy, QOD schedule): 60 mg
Maximum-tolerated dose (MTD) ([6]; MK-2206 monotherapy, weekly schedule): 200 mg
Clinical toxicities ([6]; MK-2206 monotherapy): erythematous maculopapular rash and stomatitis
Dose-limiting toxicity (DLT) ([6]; MK-2206 monotherapy): Rash
Inhibition of pT202/Y204 ERK (pT202/Y204 ERK): no effect
Inhibition of CYP2C19 (CYP2C19): neither of these drugs is a potent inhibitor
Inhibition of CYP1A2 (CYP1A2): neither of these drugs is a potent inhibitor
IC50 (AKT 2): 12 nM

CC(=O)O[C@@]12CO[C@@H]1C[C@H](O)[C@@]1(C)C(=O)[C@H](O)C3=C(C)[C@@H](OC(=O)[C@H](O)[C@@H](NC(=O)OC(C)(C)C)c4ccccc4)C[C@@](O)([C@@H](OC(=O)c4ccccc4)[C@H]21)C3(C)C [docetaxel]
Median overall survival (OS) (KRAS-mutant NSCLC): 5.3 months
Progression free survival (KRAS-mutant NSCLC): 2.1 months

Cn1cnc2c(F)c(Nc3ccc(Br)cc3Cl)c(C(=O)NOCCO)cc21 [selumetinib]
P-glycoprotein inhibition (P-glycoprotein): not an inhibitor
P-glycoprotein substrate status (P-glycoprotein): substrates
IC50 (MEK): 10 to 14 nM
Inhibition of pT70 4E-BP1 (pT70 4E-BP1): incompletely suppressed
Inhibition of pS235/236 S6RP [1]: incompletely suppressed
Inhibition of CYP3A4 (CYP3A4): neither of these drugs is a potent inhibitor
Cmax ([3]; human, in vivo, oral, Cmax range): 554 to 2540 ng/mL
Cmax ([3]; human, in vivo, oral, Mean Cmax): 1140 ng/mL
Inhibition of pS473 AKT (pS473 AKT [5]): did not affect
Inhibition of pT202/Y204 ERK (pT202/Y204 ERK): blocked pT202/Y204 ERK completely
Inhibition of CYP2C19 (CYP2C19): neither of these drugs is a potent inhibitor
Suppression of pERK (pERK): observed
Inhibition of CYP1A2 (CYP1A2): neither of these drugs is a potent inhibitor
Established dose ([7]; freebase powder formulation, BID): 100 mg
Terminal t1/2 ([7]; hydrogen sulphate oral capsule): 5.3 h
Clinical toxicities [7]: acneiform dermatitis, diarrhoea, fatigue, nausea, and peripheral oedema
Dose-limiting toxicity (DLT) [7]: Rash
